# Published values of several laboratories.
# Compare with care: the assays were run in different laboratories.
# Observed: enzyme activity
# Action: inhibitor
# LCK phosphorylated: Tyrosine-protein kinase Lck, phosphorylated (LCK, Homo sapiens, UniProt P06239)
# LCK: Tyrosine-protein kinase Lck (LCK, Homo sapiens, UniProt P06239)
SMILES,target,technique,tested at,remaining activity
CCN(CC)c1ccc(C2=NNC(=O)CC2C)cc1[N+](=O)[O-] (stereo not drawn),LCK phosphorylated,,10 µM,104%
Cc1ccc(NC(=O)c2ccc(C)c(C(F)(F)F)c2)cc1C#Cc1nn(C2CCC(O)CC2)c2ncnc(N)c12 (stereo not drawn),LCK,,10 µM,0%
Oc1cccc(-c2nc(N3CCOCC3)c3oc4ncccc4c3n2)c1,LCK,,0.5 µM,98%
CCCOc1ccc(OC)c(F)c1C(=O)c1ccc(C(=O)N[C@@H]2CNC[C@H]2NC(=O)c2ccc3[nH]ncc3c2)cc1,LCK phosphorylated,,10 µM,18%
CC(C)(O)[C@H]1CC[C@H](Nc2ccc3ncc(-c4cccc(C(F)(F)F)c4)n3n2)CC1,LCK,,1 µM,11.1%
Cc1[nH]c(/C=C2\C(=O)Nc3ccc(F)cc32)c(C)c1C(=O)N[C@H]1CCN(C(=O)N(C)C)C1,LCK,,0.1 µM,87%
O=C(Nc1cnn(-c2csc(C(=O)NC3COC3)c2)c1)Nc1ccccc1Cl,LCK,,5 µM,99.1%
Cc1cnc(NC2CCOCC2)nc1-n1cnc(C(=O)NC(CN)c2cc(F)cc(Cl)c2)c1 (stereo not drawn),LCK phosphorylated,radiometric,1 µM,109%
COc1cc2ncnc(Nc3cccc(Cl)c3)c2cc1OC,LCK,,0.5 µM,74.9%
FC(F)c1nc2ccccc2n1-c1nc(N2CCOCC2)nc(N2CCOCC2)n1,LCK,,10 µM,89%
CC(C)N(CCC(=O)c1ccc2ccccc2c1)Cc1ccccc1,LCK,,0.5 µM,98.9%
CC(C)(C)C(=O)c1sc(NC2CCCCC2)nc1N,LCK,,10 µM,85%
COc1cc(Nc2cnc(C#N)c(O[C@H](C)CN(C)C)n2)ncc1-c1cnn(C)c1,LCK,radiometric,10 µM,20%
O=C1NC(=O)c2cc(Nc3ccc(F)cc3)c(Nc3ccc(F)cc3)cc21,LCK,,0.5 µM,98.4%
COc1cc(Cl)c(C(=O)N[C@@H](CN[C@H]2CC[C@@H](N)CC2)Cc2ccc(C#N)cc2)cc1-c1ccc(CN[C@H](C)c2ccc(C)cc2)o1,LCK,,1 µM,75%
Oc1cccc(-c2nc(N3CCOCC3)c3oc4ncccc4c3n2)c1,LCK,,10 µM,85%
Nc1nc(Nc2ccccc2)sc1C(=O)c1c(F)cccc1F,LCK,,10 µM,49%
COc1cc2c(N3CCN(C(=O)Nc4ccc(OC(C)C)cc4)CC3)ncnc2cc1OCCCN1CCCCC1,LCK,,0.5 µM,87.1%
Cc1ccc(C(=O)Nc2ccc(CN3CCN(C)CC3)c(C(F)(F)F)c2)cc1C#Cc1cnc2cccnn12,LCK,,23.5 nM,0.8%
CC(C)(C)c1nc2c(s1)c1nc(N)ncc1c1ccc(NS(=O)(=O)c3c(F)cccc3F)c(F)c12,LCK,radiometric,1 µM,80%
N#CCCc1ccc2c(c1)-c1[nH]c3ccc([N+](=O)[O-])cc3c1CC(=O)N2,LCK,,0.5 µM,78.2%
